In ChEMBL document CHEMBL1212735, “Metronidazole resistance in Prevotella spp. and description of a new nim gene in Prevotella baroniae” (2010):
Values after ≈ are worked out from the molar mass of the structure shown.

Tests used:
Type in all cases: functional
[1] = tested on: Prevotella bivia; experiment: Antimicrobial activity against Prevotella bivia LBN 361 deficient in nim gene assessed as inhibition of growth at 48 hrs by agar dilution method; conditions: LBN 361, 48 h
In short: (§1)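 Metronidazole MIC by agar dilution (CLSI M11-A7) on brucella agar with 5% sheep blood, hemin and vitamin K1. Plates were read after 48 h at 35°C under anaerobic conditions. Susceptible was MIC ≤ 4 μg/ml and resistant MIC ≥ 8 μg/ml (EUCAST). B. fragilis ATCC 25285T and B. thetaiotaomicron ATCC 29741 were run as controls. Duplicate assays.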

[2] = tested on: Prevotella bivia; experiment: Antimicrobial activity against Prevotella bivia LBN 334 deficient in nim gene assessed as inhibition of growth at 48 hrs by agar dilution method; conditions: LBN 334, 48 h; in short: as §1
[3] = tested on: Prevotella buccae; experiment: Antimicrobial activity against Prevotella buccae LBN 465 deficient in nimI gene assessed as inhibition of growth at 48 hrs by agar dilution method; conditions: Segatella buccae, LBN 465, 48 h
In short: (§2)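 Agar dilution MIC on brucella agar with 5% sheep blood, hemin and vitamin K1, following CLSI M11-A7. Plates read after 48 h at 35°C under anaerobic conditions, with B. fragilis ATCC 25285T and B. thetaiotaomicron ATCC 29741 as controls. Assays in duplicate. Isolates kept at −80°C in brucella broth with 15% glycerol. Interpretation used EUCAST breakpoints (S ≤4, R ≥8 μg/ml).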

[4] = tested on: Prevotella bivia; experiment: Antimicrobial activity against Prevotella bivia LBP 52 deficient in nim gene assessed as inhibition of growth at 48 hrs by agar dilution method; conditions: LBP 52, 48 h; in short: as §1
[5] = tested on: Prevotella baroniae; experiment: Antimicrobial activity against Prevotella baroniae LBP 19 expressing nim gene assessed as inhibition of growth at 48 hrs by agar dilution method; conditions: Segatella baroniae, LBP 19, 48 h; in short: as §1
[6] = tested on: Prevotella bivia; experiment: Antimicrobial activity against slow growing colonies of Prevotella bivia LBP 51 deficient in nim gene assessed as inhibition of growth at 48 hrs by agar dilution method; conditions: LBP 51, 48 h
In short: (§3)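 Metronidazole MIC by agar dilution per CLSI M11-A7 on brucella agar with 5% sheep blood, hemin and vitamin K1. Plates incubated anaerobically at 35°C and read at 48 h, with a second reading after a further 72 h. B. fragilis ATCC 25285T and B. thetaiotaomicron ATCC 29741 served as controls. Done in duplicate; EUCAST breakpoints applied (S ≤4, R ≥8 μg/ml).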

[7] = tested on: Prevotella bivia; experiment: Antimicrobial activity against slow growing colonies of Prevotella bivia LBN 361 deficient in nim gene assessed as inhibition of growth at 48 hrs by agar dilution method; conditions: LBN 361, 48 h; in short: as §3
[8] = tested on: Prevotella bivia; experiment: Antimicrobial activity against slow growing colonies of Prevotella bivia LBN 371 deficient in nim gene assessed as inhibition of growth at 48 hrs by agar dilution method; conditions: LBN 371, 48 h; in short: as §3
[9] = tested on: Prevotella baroniae; experiment: Antimicrobial activity against Prevotella baroniae DSM 16972T expressing nim gene assessed as inhibition of growth at 48 hrs by agar dilution method; conditions: Segatella baroniae; in short: as §1
[10] = tested on: Prevotella bivia; experiment: Antimicrobial activity against slow growing colonies of Prevotella bivia LBN 343 deficient in nim gene assessed as inhibition of growth at 48 hrs by agar dilution method; conditions: LBN 343, 48 h
In short: (§4)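 Slowly growing colonies inside the Etest inhibition zone, seen after prolonged incubation (an additional 72 h after the 48 h reading), were subcultured without antibiotic. They were then retested for metronidazole MIC by agar dilution on supplemented brucella blood agar under anaerobic conditions.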

[11] = tested on: Prevotella nanceiensis; experiment: Antimicrobial activity against Prevotella nanceiensis LBN 410 deficient in nim gene assessed as inhibition of growth at 48 hrs by agar dilution method; conditions: Hoylesella nanceiensis, LBN 410, 48 h; in short: as §1
[12] = tested on: Prevotella bivia; experiment: Antimicrobial activity against Prevotella bivia LBP 69 deficient in nim gene assessed as inhibition of growth at 48 hrs by agar dilution method; conditions: LBP 69, 48 h; in short: as §1
[13] = tested on: Prevotella baroniae; experiment: Antimicrobial activity against Prevotella baroniae LBP 9 expressing nim gene assessed as inhibition of growth at 48 hrs by agar dilution method; conditions: Segatella baroniae, LBP 9, 48 h; in short: as §1
[14] = tested on: Prevotella bivia; experiment: Antimicrobial activity against slow growing colonies of Prevotella bivia LBP 52 deficient in nim gene assessed as inhibition of growth at 48 hrs by agar dilution method; conditions: LBP 52, 48 h; in short: as §3
[15] = tested on: Prevotella baroniae; experiment: Antimicrobial activity against Prevotella baroniae LBN 430 expressing nimI gene assessed as inhibition of growth after three consecutive subcultures on compound free medium by agar dilution method; conditions: Segatella baroniae
In short: (§5)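 Stability of induced resistance: metronidazole-selected isolates were subcultured three consecutive times on drug-free brucella blood agar (5% sheep blood, hemin, vitamin K1) under anaerobic conditions, then MIC was redetermined by CLSI agar dilution. Resistance was called stable if the MIC held within ±1 dilution. Duplicate experiments.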

[16] = tested on: Prevotella bivia; experiment: Antimicrobial activity against slow growing colonies of Prevotella bivia LBN 331 deficient in nim gene assessed as inhibition of growth at 48 hrs by agar dilution method; conditions: LBN 331, 48 h; in short: as §4
[17] = tested on: Prevotella baroniae; experiment: Antimicrobial activity against Prevotella baroniae LBN 427 expressing nim gene assessed as inhibition of growth at 48 hrs by agar dilution method; conditions: Segatella baroniae, LBN 427, 48 h; in short: as §1
[18] = tested on: Prevotella baroniae; experiment: Antimicrobial activity against Prevotella baroniae LBN 475 expressing nimI gene assessed as inhibition of growth after three consecutive subcultures on compound free medium by agar dilution method; conditions: Segatella baroniae; in short: as §5
[19] = tested on: Prevotella bivia; experiment: Antimicrobial activity against Prevotella bivia LBP 4 deficient in nim gene assessed as inhibition of growth at 48 hrs by agar dilution method; conditions: LBP 4, 48 h; in short: as §1
[20] = tested on: Prevotella bivia; experiment: Antimicrobial activity against Prevotella bivia LBN 343 deficient in nim gene assessed as inhibition of growth at 48 hrs by agar dilution method; conditions: LBN 343, 48 h; in short: as §2
[21] = tested on: Prevotella bivia; experiment: Antimicrobial activity against slow growing colonies of Prevotella bivia LBN 330 deficient in nim gene assessed as inhibition of growth at 48 hrs by agar dilution method; conditions: LBN 330, 48 h; in short: as §4
[22] = tested on: Prevotella bivia; experiment: Antimicrobial activity against slow growing colonies of Prevotella bivia LBP 78 deficient in nim gene assessed as inhibition of growth at 48 hrs by agar dilution method; conditions: LBP 78, 48 h; in short: as §3
[23] = tested on: Prevotella baroniae; experiment: Antimicrobial activity against Prevotella baroniae LBN 427 expressing nimI gene assessed as inhibition of growth after several passages on plates containing increasing concentrations of compound by agar dilution method; conditions: Segatella baroniae
In short: (§6)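 Induction of metronidazole resistance: bacterial suspensions inoculated onto brucella blood agar (5% sheep blood, hemin, vitamin K1) containing metronidazole at increasing concentrations, grown anaerobically at 37°C. Colonies growing at the highest concentration were retested for MIC by CLSI agar dilution on the same agar. Duplicate experiments.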

[24] = tested on: Prevotella bivia; experiment: Antimicrobial activity against Prevotella bivia LBN 365 deficient in nim gene assessed as inhibition of growth at 48 hrs by agar dilution method; conditions: LBN 365, 48 h; in short: as §1
[25] = tested on: Prevotella baroniae; experiment: Antimicrobial activity against Prevotella baroniae LBN 430 expressing nimI gene assessed as inhibition of growth after several passages on plates containing increasing concentrations of compound by agar dilution method; conditions: Segatella baroniae; in short: as §6
[26] = tested on: Prevotella bivia; experiment: Antimicrobial activity against Prevotella bivia LBN 467 deficient in nimI gene assessed as inhibition of growth after three consecutive subcultures on compound free medium by agar dilution method
In short: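 Resistance induction: bacterial suspensions were plated on supplemented brucella blood agar with rising metronidazole concentrations. Colonies from the highest concentration were tested by agar dilution. MIC was then redetermined after three consecutive subcultures on drug-free agar. Resistance counted as stable if the MIC held within ±1 dilution. Anaerobic growth at 37°C. Duplicate experiments.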

Cc1ncc([N+](=O)[O-])n1CCO [METRONIDAZOLE]
MIC [1]: 2 µg/mL (≈ 11.7 µM)
MIC [2]: 2 µg/mL (≈ 11.7 µM)
MIC [3]: 0.5 µg/mL (≈ 2.92 µM)
MIC [4]: 4 µg/mL (≈ 23.4 µM)
MIC [5]: 1 µg/mL (≈ 5.84 µM)
MIC [6]: 32 µg/mL (≈ 187 µM)
MIC [7]: 32 µg/mL (≈ 187 µM)
MIC [8]: 32 µg/mL (≈ 187 µM)
MIC [9]: 2 µg/mL (≈ 11.7 µM)
MIC [10]: 16 µg/mL (≈ 93.5 µM)
MIC [11]: 1 µg/mL (≈ 5.84 µM)
MIC [12]: 2 µg/mL (≈ 11.7 µM)
MIC [13]: 2 µg/mL (≈ 11.7 µM)
MIC [14]: 16 µg/mL (≈ 93.5 µM)
MIC [15]: 128 µg/mL (≈ 748 µM)
MIC [16]: 16 µg/mL (≈ 93.5 µM)
MIC [17]: 4 µg/mL (≈ 23.4 µM)
MIC [18]: 256 µg/mL (≈ 1500 µM)
MIC [19]: 2 µg/mL (≈ 11.7 µM)
MIC [20]: 1 µg/mL (≈ 5.84 µM)
MIC [21]: 16 µg/mL (≈ 93.5 µM)
MIC [22]: 8 µg/mL (≈ 46.7 µM)
MIC [23]: 128 µg/mL (≈ 748 µM)
MIC [24]: 4 µg/mL (≈ 23.4 µM)
MIC [25]: 128 µg/mL (≈ 748 µM)
MIC [26]: > 256 µg/mL
